According to ChEMBL document CHEMBL4043093, “2-Oxo-3, 4-dihydropyrimido[4, 5-d]pyrimidinyl derivatives as new irreversible pan fibroblast growth factor receptor (FGFR) inhibitors” (Eur J Med Chem, 2017):

What was measured:
[1] = target: Serine/threonine-protein kinase DCLK2 (Homo sapiens) (UniProt Q8N568); experiment: Inhibition of wild-type human partial length DCAMKL2 (K273 to V664 residues) expressed in Escherichia coli BL21 assessed as residual activity at 1000 nM after 30 mins by Kinomescan method relative to control
[2] = target: Tyrosine-protein kinase Mer (Homo sapiens) (UniProt Q12866); experiment: Inhibition of wild-type human partial length MERTK (R557 to L884 residues) expressed in Escherichia coli BL21 assessed as residual activity at 1000 nM after 30 mins by Kinomescan method relative to control
[3] = target: Cyclin-dependent kinase-like 5 (Homo sapiens) (UniProt O76039); experiment: Inhibition of wild-type human partial length CDKL5 (M1 to S337 residues) expressed in HEK293 cells assessed as residual activity at 1000 nM after 30 mins by Kinomescan method relative to control; assay type: cell-based
[4] = system: Tyrosine-protein kinase ABL1 (Homo sapiens), P00519 [F317L]; experiment: Inhibition of human non-phosphorylated ABL1 F317L mutant (S229 to K512 residues) expressed in HEK293 cells assessed as residual activity at 1000 nM after 30 mins by Kinomescan method relative to control; assay type: cell-based
How it was run: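 KINOMEscan binding panel of 456 kinases, with the test compound at a single concentration of 1 µM. Read-out is Percent Control.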

[5] = target: Serine/threonine-protein kinase Nek3 (Homo sapiens) (UniProt P51956); experiment: Inhibition of wild-type human full length NEK3 (M1 to R506 residues) expressed in HEK293 cells assessed as residual activity at 1000 nM after 30 mins by Kinomescan method relative to control; assay type: cell-based
How it was run: (§1)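 Single-concentration screen at 1 µM across a 456-kinase KINOMEscan panel. The read-out is Percent Control for each kinase.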

[6] = target: Cyclin-dependent kinase 13 (Homo sapiens) (UniProt Q14004); experiment: Inhibition of wild-type human partial length CDC2L5 (H675 to S1054 residues) expressed in HEK293 cells assessed as residual activity at 1000 nM after 30 mins by Kinomescan method relative to control; assay type: cell-based
[7] = target: Mitogen-activated protein kinase kinase kinase 7 (Homo sapiens) (UniProt O43318); experiment: Inhibition of wild-type human partial length TAK1 (M1 to Q303 residues) expressed in HEK293 cells assessed as residual activity at 1000 nM after 30 mins by Kinomescan method relative to control; assay type: cell-based
Mitogen-activated protein kinase kinase kinase 7 (Homo sapiens), sequence (O43318 whole entry, the tested form may be a part): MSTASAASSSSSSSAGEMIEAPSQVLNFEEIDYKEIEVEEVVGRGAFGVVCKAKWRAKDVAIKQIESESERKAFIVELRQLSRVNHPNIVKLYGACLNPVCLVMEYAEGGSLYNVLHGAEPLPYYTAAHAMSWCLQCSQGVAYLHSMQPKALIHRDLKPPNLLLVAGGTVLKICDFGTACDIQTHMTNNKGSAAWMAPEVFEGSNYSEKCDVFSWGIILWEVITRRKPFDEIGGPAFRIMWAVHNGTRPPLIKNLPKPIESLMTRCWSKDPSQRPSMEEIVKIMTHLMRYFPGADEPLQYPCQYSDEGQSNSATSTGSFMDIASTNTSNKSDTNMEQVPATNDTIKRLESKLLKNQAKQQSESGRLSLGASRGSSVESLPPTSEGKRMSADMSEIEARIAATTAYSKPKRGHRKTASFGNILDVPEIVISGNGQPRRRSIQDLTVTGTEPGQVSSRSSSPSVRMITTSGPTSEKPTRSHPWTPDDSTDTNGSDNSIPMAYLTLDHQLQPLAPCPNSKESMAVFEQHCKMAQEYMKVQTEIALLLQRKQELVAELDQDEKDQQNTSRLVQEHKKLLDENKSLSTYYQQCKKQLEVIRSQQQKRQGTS

[8] = target: Homeodomain-interacting protein kinase 2 (Homo sapiens) (UniProt Q9H2X6); experiment: Inhibition of wild-type human partial length HIPK2 (M153 to S564 residues) expressed in HEK293 cells assessed as residual activity at 1000 nM after 30 mins by Kinomescan method relative to control; assay type: cell-based
Homeodomain-interacting protein kinase 2 (Homo sapiens), sequence (Q9H2X6 whole entry, looked up, the tested form may be a part): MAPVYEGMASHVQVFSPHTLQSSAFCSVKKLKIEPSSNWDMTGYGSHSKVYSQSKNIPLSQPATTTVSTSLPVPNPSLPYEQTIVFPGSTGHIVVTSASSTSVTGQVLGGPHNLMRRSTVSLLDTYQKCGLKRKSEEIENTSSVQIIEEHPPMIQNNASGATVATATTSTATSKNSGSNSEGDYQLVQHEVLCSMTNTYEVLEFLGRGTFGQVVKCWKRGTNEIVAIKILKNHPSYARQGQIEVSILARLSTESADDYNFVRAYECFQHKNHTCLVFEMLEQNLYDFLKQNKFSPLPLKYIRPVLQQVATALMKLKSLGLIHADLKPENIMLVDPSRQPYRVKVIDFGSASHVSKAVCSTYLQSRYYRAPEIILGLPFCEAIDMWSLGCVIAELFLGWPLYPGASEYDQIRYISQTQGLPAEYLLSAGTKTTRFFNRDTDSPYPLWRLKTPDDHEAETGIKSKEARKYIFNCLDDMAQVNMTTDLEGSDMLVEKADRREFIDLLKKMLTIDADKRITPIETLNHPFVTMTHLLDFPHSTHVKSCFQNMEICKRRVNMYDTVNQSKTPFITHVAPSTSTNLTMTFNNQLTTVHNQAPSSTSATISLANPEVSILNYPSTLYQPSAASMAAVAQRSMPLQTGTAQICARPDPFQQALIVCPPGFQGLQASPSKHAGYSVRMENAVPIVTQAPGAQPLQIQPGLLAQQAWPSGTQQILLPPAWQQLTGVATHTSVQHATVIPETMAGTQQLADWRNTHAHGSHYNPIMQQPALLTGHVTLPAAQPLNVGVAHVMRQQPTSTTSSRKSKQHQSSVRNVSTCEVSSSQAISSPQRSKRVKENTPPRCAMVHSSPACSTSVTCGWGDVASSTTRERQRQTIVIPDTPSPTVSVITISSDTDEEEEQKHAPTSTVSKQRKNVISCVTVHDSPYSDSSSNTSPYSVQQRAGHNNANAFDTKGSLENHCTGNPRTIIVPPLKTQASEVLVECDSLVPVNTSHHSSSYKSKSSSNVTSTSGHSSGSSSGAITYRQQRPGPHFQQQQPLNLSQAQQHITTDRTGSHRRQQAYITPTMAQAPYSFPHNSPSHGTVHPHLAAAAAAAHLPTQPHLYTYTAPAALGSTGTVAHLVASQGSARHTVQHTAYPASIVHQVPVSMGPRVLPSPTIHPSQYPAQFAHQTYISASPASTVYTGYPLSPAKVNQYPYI

[9] = target: Dual specificity tyrosine-phosphorylation-regulated kinase 1B (Homo sapiens) (UniProt Q9Y463); experiment: Inhibition of wild-type human full length DYRK1B (M1 to S629 residues) expressed in Escherichia coli BL21 assessed as residual activity at 1000 nM after 30 mins by Kinomescan method relative to control; how it was run: as §1
[10] = target: Inhibitor of nuclear factor kappa-B kinase subunit beta (Homo sapiens) (UniProt O14920); experiment: Inhibition of wild-type human full length IKK-beta (M1 to S756 residues) expressed in HEK293 cells assessed as residual activity at 1000 nM after 30 mins by Kinomescan method relative to control; assay type: cell-based; how it was run: as §1
[11] = target: Non-receptor tyrosine-protein kinase TNK1 (Homo sapiens) (UniProt Q13470); experiment: Inhibition of wild-type human full length TNK1 (M1 to P661 residues) expressed in Escherichia coli BL21 assessed as residual activity at 1000 nM after 30 mins by Kinomescan method relative to control
Non-receptor tyrosine-protein kinase TNK1 (Homo sapiens), sequence (Q13470 whole entry, the tested form may be a part): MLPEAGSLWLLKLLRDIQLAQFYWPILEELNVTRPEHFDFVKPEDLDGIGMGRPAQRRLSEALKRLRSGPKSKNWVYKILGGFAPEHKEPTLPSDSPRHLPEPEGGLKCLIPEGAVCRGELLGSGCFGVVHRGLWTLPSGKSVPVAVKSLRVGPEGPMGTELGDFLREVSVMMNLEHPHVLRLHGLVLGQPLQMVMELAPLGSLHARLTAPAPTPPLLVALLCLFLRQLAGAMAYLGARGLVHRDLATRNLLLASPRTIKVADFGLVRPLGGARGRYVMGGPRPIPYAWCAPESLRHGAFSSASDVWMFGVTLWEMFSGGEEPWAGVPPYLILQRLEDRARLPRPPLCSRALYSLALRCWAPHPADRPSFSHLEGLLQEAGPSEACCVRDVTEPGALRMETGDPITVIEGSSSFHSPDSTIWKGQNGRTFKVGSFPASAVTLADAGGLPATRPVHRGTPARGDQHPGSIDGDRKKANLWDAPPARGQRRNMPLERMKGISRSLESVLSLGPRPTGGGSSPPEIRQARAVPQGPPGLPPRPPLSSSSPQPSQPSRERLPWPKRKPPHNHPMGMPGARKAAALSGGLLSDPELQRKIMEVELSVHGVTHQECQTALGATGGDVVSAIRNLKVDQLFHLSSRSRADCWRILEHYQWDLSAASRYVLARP

[12] = target: Serine/threonine-protein kinase Nek6 (Homo sapiens) (UniProt Q9HC98); experiment: Inhibition of wild-type human full length NEK6 (M8 to T313 residues) expressed in Escherichia coli BL21 assessed as residual activity at 1000 nM after 30 mins by Kinomescan method relative to control; how it was run: as §1
[13] = target: Dual specificity protein kinase CLK1 (Homo sapiens) (UniProt P49759); experiment: Inhibition of wild-type human full length CLK1 (M1 to I484 residues) expressed in Escherichia coli BL21 assessed as residual activity at 1000 nM after 30 mins by Kinomescan method relative to control
How it was run: (§2)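 Single-point screen at a fixed 1 µM, run within a 456-kinase DiscoveRx KINOMEscan panel. Each kinase's read-out is Percent Control, i.e. signal relative to a control without compound. Hits were scored by a Percent Control < 35 cut-off, and an S(35) selectivity score was calculated across the non-mutant kinases.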

[14] = target: Phosphatidylinositol 4-phosphate 3-kinase C2 domain-containing subunit beta (Homo sapiens) (UniProt O00750); experiment: Inhibition of wild-type human partial length PIK3C2B (M1 to L1634 residues) expressed in HEK293 cells assessed as residual activity at 1000 nM after 30 mins by Kinomescan method relative to control; assay type: cell-based
[15] = target: Fibroblast growth factor receptor 1 (Homo sapiens, UniProt P11362); experiment: Inhibition of wild-type human partial length FGFR1 (P357 to V669 residues) expressed in Escherichia coli BL21 assessed as residual activity at 1000 nM after 30 mins by Kinomescan method relative to control
[16] = target: G protein-coupled receptor kinase 4 (Homo sapiens) (UniProt P32298); experiment: Inhibition of wild-type human full length GRK4 (M1 to C578 residues) expressed in Escherichia coli BL21 assessed as residual activity at 1000 nM after 30 mins by Kinomescan method relative to control; how it was run: as §1
G protein-coupled receptor kinase 4 (Homo sapiens), sequence (P32298 whole entry, looked up, the tested form may be a part): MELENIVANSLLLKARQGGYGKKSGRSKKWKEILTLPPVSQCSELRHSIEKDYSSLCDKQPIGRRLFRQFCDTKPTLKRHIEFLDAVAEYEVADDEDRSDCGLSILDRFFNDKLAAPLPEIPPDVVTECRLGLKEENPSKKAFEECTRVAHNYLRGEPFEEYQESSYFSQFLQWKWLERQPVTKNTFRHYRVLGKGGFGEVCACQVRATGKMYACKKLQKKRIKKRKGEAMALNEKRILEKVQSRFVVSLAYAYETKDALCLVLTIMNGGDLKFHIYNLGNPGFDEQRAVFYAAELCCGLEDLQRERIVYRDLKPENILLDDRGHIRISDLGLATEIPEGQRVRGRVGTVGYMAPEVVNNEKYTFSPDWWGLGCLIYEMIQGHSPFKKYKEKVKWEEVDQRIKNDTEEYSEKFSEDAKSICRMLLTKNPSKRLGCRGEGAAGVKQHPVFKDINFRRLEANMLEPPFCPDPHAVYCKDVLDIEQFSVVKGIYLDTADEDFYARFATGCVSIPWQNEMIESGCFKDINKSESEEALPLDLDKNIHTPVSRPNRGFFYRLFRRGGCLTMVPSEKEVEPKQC

[17] = target: Serine/threonine-protein kinase mTOR (Homo sapiens) (UniProt P42345); experiment: Inhibition of wild-type human partial length MTOR (L1382 to W2549 residues) expressed in HEK293 cells assessed as residual activity at 1000 nM after 30 mins by Kinomescan method relative to control; assay type: cell-based
Plasmodium falciparum = experiment: Inhibition of wild-type Plasmodium falciparum full length CDPK1 (M1 to S524 residues) expressed in HEK293 cells assessed as residual activity at 1000 nM after 30 mins by Kinomescan method relative to control; assay type: cell-based; how it was run: as §2
[18] = target: Inhibitor of nuclear factor kappa-B kinase subunit alpha (Homo sapiens) (UniProt O15111); experiment: Inhibition of wild-type human full length IKK-alpha (M1 to E745 residues) expressed in HEK293 cells assessed as residual activity at 1000 nM after 30 mins by Kinomescan method relative to control; assay type: cell-based; how it was run: as §1
[19] = target: TRAF2 and NCK-interacting protein kinase (Homo sapiens) (UniProt Q9UKE5); experiment: Inhibition of wild-type human partial length TNIK (D4 to K311 residues) expressed in Escherichia coli BL21 assessed as residual activity at 1000 nM after 30 mins by Kinomescan method relative to control
TRAF2 and NCK-interacting protein kinase (Homo sapiens), sequence (Q9UKE5 whole entry, looked up, the tested form may be a part): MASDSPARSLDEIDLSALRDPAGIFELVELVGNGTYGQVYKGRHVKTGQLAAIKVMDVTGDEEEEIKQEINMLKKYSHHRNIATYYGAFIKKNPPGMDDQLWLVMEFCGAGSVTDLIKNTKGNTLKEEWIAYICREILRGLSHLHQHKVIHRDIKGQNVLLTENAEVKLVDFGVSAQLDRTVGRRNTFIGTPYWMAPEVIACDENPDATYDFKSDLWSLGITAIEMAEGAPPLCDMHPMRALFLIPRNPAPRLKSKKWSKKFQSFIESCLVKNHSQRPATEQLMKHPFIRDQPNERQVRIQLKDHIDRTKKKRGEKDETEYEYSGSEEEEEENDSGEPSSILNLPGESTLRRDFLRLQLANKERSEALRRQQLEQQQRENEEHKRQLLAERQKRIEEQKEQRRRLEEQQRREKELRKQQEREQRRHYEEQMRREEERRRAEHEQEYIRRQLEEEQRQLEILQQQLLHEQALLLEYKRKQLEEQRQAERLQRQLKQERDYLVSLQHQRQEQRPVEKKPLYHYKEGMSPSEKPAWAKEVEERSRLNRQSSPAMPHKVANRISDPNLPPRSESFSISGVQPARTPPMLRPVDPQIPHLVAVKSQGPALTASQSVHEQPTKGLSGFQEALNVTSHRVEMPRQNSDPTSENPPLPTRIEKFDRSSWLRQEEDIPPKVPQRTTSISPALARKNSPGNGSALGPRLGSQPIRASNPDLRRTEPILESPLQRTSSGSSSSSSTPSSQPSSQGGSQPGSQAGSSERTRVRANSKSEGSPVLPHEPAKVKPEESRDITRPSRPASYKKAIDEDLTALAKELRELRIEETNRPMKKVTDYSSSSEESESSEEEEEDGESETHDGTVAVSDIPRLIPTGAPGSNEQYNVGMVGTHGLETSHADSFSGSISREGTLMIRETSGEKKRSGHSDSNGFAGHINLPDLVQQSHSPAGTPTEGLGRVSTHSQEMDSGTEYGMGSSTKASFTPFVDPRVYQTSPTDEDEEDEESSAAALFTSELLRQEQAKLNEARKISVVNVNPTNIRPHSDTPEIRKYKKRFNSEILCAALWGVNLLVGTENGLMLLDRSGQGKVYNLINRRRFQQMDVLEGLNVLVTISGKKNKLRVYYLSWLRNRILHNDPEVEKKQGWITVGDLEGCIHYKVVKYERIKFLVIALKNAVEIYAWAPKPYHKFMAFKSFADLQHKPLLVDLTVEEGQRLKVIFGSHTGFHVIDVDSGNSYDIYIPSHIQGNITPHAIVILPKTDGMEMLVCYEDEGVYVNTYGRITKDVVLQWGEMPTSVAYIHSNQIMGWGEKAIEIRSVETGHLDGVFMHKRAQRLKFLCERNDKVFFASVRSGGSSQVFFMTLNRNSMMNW

[20] = target: Atypical kinase COQ8A, mitochondrial (Homo sapiens) (UniProt Q8NI60); experiment: Inhibition of wild-type human […] ADCK3 (M280 to Q647 residues) expressed in Escherichia coli BL21 assessed as residual activity at 1000 nM after 30 mins by Kinomescan method relative to control; how it was run: as §2
Atypical kinase COQ8A, mitochondrial (Homo sapiens), sequence (Q8NI60 163-647 limits assumed): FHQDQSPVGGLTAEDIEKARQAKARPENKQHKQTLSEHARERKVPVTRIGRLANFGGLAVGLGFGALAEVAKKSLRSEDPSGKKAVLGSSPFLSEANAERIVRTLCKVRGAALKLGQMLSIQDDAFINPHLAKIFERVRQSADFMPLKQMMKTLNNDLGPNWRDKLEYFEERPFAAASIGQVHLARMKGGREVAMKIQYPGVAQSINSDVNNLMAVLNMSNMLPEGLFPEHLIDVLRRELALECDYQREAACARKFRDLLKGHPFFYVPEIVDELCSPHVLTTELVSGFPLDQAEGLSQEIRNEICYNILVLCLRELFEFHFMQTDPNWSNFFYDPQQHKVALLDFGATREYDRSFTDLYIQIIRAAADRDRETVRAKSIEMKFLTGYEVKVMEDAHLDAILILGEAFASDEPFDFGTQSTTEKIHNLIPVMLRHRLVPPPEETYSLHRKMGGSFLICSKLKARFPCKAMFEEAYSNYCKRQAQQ

COc1cc(OC)c(Cl)c(N2Cc3cnc(Nc4ccc(F)cc4)nc3N(C3CCN(C(=O)/C=C/CN(C)C)CC3)C2=O)c1Cl
Activity [1]: 73%
Activity [2]: 85%
Activity [3]: 100%
Activity [4]: 96%
Activity [5]: 79%
Activity [6]: 100%
Activity [7]: 100%
Activity [8]: 100%
Activity [9]: 81%
Activity [10]: 100%
Activity [11]: 93%
Activity [12]: 100%
Activity [13]: 100%
Activity [14]: 89%
Activity [15]: 0.6%
Activity [16]: 78%
Activity [17]: 93%
Activity (Plasmodium falciparum): 100%
Activity [18]: 95%
Activity [19]: 94%
Activity [20]: 100%
